In ChEMBL document CHEMBL1240409, “Design, synthesis and evaluation of (E)-alpha-benzylthio chalcones as novel inhibitors of BCR-ABL kinase” (Bioorg Med Chem, 2010):

Key:
K562 = test: Growth inhibition of human K562 cells expressing p210Bcr/Abl after 96 hrs by trypan blue exclusion assay; type: functional, cell-based; conditions: K562, 96 h
Method in brief: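 K562 cells were kept in RPMI with 10% FBS and penicillin–streptomycin at 37 °C under 5% CO2. Cells were seeded at 1 × 10^5 cells/mL with a range of compound concentrations, using DMSO as the negative control. After 96 h, viability was counted by Trypan blue exclusion and expressed as percent of DMSO control to derive GI50.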

DU-145 = test: Growth inhibition of human DU145 cells after 96 hrs by trypan blue exclusion assay; type: functional; conditions: DU-145, 96 h

Compound | GI50 (K562) | GI50 (DU-145)
CN(C)c1ccc(/C=C(/SCc2ccc(Cl)cc2)C(=O)c2ccc(Br)cc2)cc1 | 1 µM | 10 µM
CSc1ccc(/C=C(/SCc2ccc(Br)cc2)C(=O)c2ccc(C(=O)O)cc2)cc1 | 10 µM | 10 µM
COc1ccc(/C=C(/SCc2ccc(F)cc2)C(=O)c2ccc(Br)cc2)cc1 | 1 µM | 50 µM
CN(C)c1ccc(/C=C(/SCc2ccc(Cl)cc2)C(=O)c2ccc(C(=O)O)cc2)cc1 | 1 µM | 1 µM
O=C(/C(=C\c1ccc(Cl)cc1)S(=O)(=O)c1ccc(Cl)cc1)c1ccc(Cl)cc1 | 10 µM | 25 µM
O=C(C(=Cc1ccc(Br)cc1)SCc1ccccc1Cl)c1ccc(Cl)cc1 | 1 µM | 10 µM
CN(C)c1ccc(/C=C(/SCc2ccc(Cl)c(Cl)c2)C(=O)c2ccc(Cl)cc2)cc1 | 50 µM | 50 µM
CCOc1ccc(/C=C(/SCc2ccc(F)cc2)C(=O)c2ccc(Br)cc2)cc1OC | 1 µM | 50 µM
O=C(/C(=C\c1cc([N+](=O)[O-])ccc1F)S(=O)(=O)Cc1ccc(F)cc1)c1ccc(Br)cc1 | 50 µM | > 100 µM
Cc1cc(C)cc(/C=C(/SCc2ccc(F)cc2)C(=O)c2ccc(Br)cc2)c1 | 1 µM | 10 µM
Cc1ccsc1/C=C(/SCc1ccc(F)cc1)C(=O)c1ccc(Cl)cc1 | 50 µM | 50 µM
O=C(/C(=C\c1cc(Br)c(O)c(Br)c1)SCc1ccc(Br)cc1)c1ccc(Br)cc1 | 10 µM | 1 µM
COc1ccc(C(=O)/C(=C\c2ccc(O)c([N+](=O)[O-])c2)SCc2ccc(Br)cc2)cc1 | 10 µM | 10 µM
O=C(/C(=C\c1c(O)cc(O)cc1O)SCc1ccc(Cl)cc1Cl)c1ccc(Cl)cc1 | > 100 µM | 25 µM
COc1ccc(C(=O)C(=Cc2ccc(Br)cc2)S(=O)(=O)Cc2ccc(Br)cc2)cc1 | 1 µM | 1 µM
O=C(/C(=C\c1ccc(Br)cc1)S(=O)(=O)c1ccc(Br)cc1)c1ccc(Br)cc1 | 10 µM | 10 µM
O=C(/C(=C\c1ccc([N+](=O)[O-])c(O)c1)Sc1c(F)c(F)c(F)c(F)c1F)c1ccc(Br)cc1 | 1 µM | 10 µM
O=C(/C(=C\c1ccccc1OCc1ccccc1)S(=O)(=O)Cc1ccc(Cl)cc1)c1ccc(Br)cc1 | 1 µM | 10 µM
O=C(/C(=C\c1ccc(O)c([N+](=O)[O-])c1)SCc1ccc(Cl)cc1)c1ccc(Cl)cc1 | 10 µM | 10 µM
O=C(/C(=C\c1c[nH]c2ccccc12)Sc1ccc(Br)cc1)c1ccc(Br)cc1 | 1 µM | 1 µM
Cc1ccc(CS(=O)(=O)/C(=C/c2ccc(Cl)cc2)C(=O)c2ccc(Cl)cc2)cc1 | 25 µM | 25 µM

Compound | GI50 (K562) | GI50 (DU-145)
O=C(O)c1cc(/C=C(/Sc2ccc(Br)cc2)C(=O)c2c(F)c(F)c(F)c(F)c2F)ccc1O | 25 µM | 25 µM
Cc1ccc(/C=C(/SCc2ccc(Cl)cc2)C(=O)c2ccc([N+](=O)[O-])cc2)s1 | 25 µM | 25 µM
O=C(/C(=C\c1ccccc1OCc1ccccc1)SCc1ccc(F)cc1)c1ccc(Br)cc1 | 1 µM | 1 µM
O=C(/C(=C\c1ccc(Cl)c([N+](=O)[O-])c1)S(=O)(=O)c1ccc(Br)cc1)c1ccc(Br)cc1 | 1 µM | 10 µM
O=C(/C(=C\c1ccc(O)cc1)S(=O)(=O)Cc1ccc(Cl)c(Cl)c1)c1ccc(Cl)cc1 | 10 µM | 10 µM
O=C(C(=Cc1ccc(O)c([N+](=O)[O-])c1)SCc1ccc(Br)cc1)c1ccc([N+](=O)[O-])c(Cl)c1 | 1 µM | 1 µM
O=C(/C(=C\c1cc(Cl)c(O)c(Cl)c1)S(=O)(=O)Cc1ccc(Br)cc1)c1ccc(Br)cc1 | 25 µM | 25 µM
Cc1cc(F)ccc1/C=C(/SCc1ccc(F)cc1)C(=O)c1ccc(Br)cc1 | 10 µM | 10 µM
O=C(/C(=C\c1ccc(Br)cc1)S(=O)(=O)Cc1ccc(F)cc1)c1ccc(Cl)cc1 | 50 µM | > 100 µM
O=C(/C(=C\c1ccc(O)c([N+](=O)[O-])c1)Sc1ccc(Br)cc1)c1c(F)c(F)c(F)c(F)c1F | 1 µM | 1 µM
O=C(O)c1ccc(C(=O)/C(=C\c2ccc(Cl)c([N+](=O)[O-])c2)SCc2ccc(C(F)(F)F)cc2)cc1 | 1 µM | 1 µM
Cc1ccc(/C=C(\C(=O)c2ccc(Cl)cc2)S(=O)(=O)Cc2ccc(Cl)cc2Cl)s1 | 25 µM | 10 µM
CCOc1ccc(/C=C(\C(=O)c2ccc(Br)cc2)S(=O)(=O)c2ccc(Br)cc2)c(OCC)c1 | 1 µM | 10 µM
Cc1ccsc1/C=C(\C(=O)c1ccc(Cl)cc1)S(=O)(=O)Cc1ccc(Cl)cc1 | 25 µM | 25 µM
N#Cc1ccc(C(=O)/C(=C\c2ccc(O)c([N+](=O)[O-])c2)SCc2ccc(Br)cc2)cc1 | 10 µM | 10 µM
O=C(/C(=C\c1ccc2ccccc2n1)SCc1ccc(F)cc1)c1ccc(Br)cc1 | 25 µM | 25 µM
O=C(/C(=C\c1ccc([N+](=O)[O-])c(O)c1)SCc1ccc(Br)cc1)c1c(F)c(F)c(F)c(F)c1F | 1 µM | 10 µM
O=C(O)c1ccc(/C=C(/SCc2ccc(Cl)cc2)C(=O)c2ccc(C(=O)O)cc2)cc1 | > 100 µM | > 100 µM
Cc1ccc(C)c(/C=C(/SCc2ccc(F)cc2)C(=O)c2ccc(Br)cc2)c1 | 50 µM | 1 µM
O=C(/C(=C\c1ccc(OC(F)(F)F)cc1)S(=O)(=O)c1ccc(Br)cc1)c1ccc(Br)cc1 | 25 µM | 25 µM

The next lines start with the values.

GI50 (K562) | GI50 (DU-145) | Compound
25 µM | 50 µM | Cc1ccc(S/C(=C/c2cc(C)cc(C)c2)C(=O)c2ccc(Cl)cc2)cc1
50 µM | 50 µM | Cc1ccc(CS/C(=C/c2c(O)cc(O)cc2O)C(=O)c2ccc(Cl)cc2)cc1
50 µM | 50 µM | Cc1ccc(CS(=O)(=O)/C(=C/c2ccc(N(C)C)cc2)C(=O)c2ccc(Cl)cc2)cc1
10 µM | 10 µM | Cc1ccc(CS/C(=C/c2sccc2C)C(=O)c2ccc(Cl)cc2)cc1
1 µM | 1 µM | COc1ccc(/C=C(\C(=O)c2ccc(Cl)cc2)S(=O)(=O)c2ccc(C)cc2)cc1O
25 µM | 50 µM | Cc1ccc(S/C(=C/c2ccc(-c3ccccc3)cc2)C(=O)c2ccc(Cl)cc2)cc1
1 µM | 10 µM | Cc1ccc(S/C(=C/c2c[nH]c3ccccc23)C(=O)c2ccc(Cl)cc2)cc1
1 µM | 10 µM | Cc1cc(C)cc(/C=C(/Sc2ccc(Br)cc2)C(=O)c2ccc(Cl)cc2)c1
50 µM | 50 µM | CC(=O)c1ccc(/C=C(/Sc2ccc(C)cc2)C(=O)c2ccc(Br)cc2)cc1
1 µM | 10 µM | Cc1ccc(CS/C(=C/c2ccc(Br)cc2)C(=O)c2ccc(Cl)cc2)cc1
1 µM | 25 µM | COc1ccc(/C=C(/Sc2ccc(F)cc2)C(=O)c2ccc(OC)cc2)cc1
10 µM | 50 µM | COc1ccc(/C=C(/Sc2ccc(C)cc2)C(=O)c2ccc(Br)cc2)cc1
1 µM | 1 µM | CCOc1ccc(/C=C(\C(=O)c2ccc(Br)cc2)S(=O)(=O)c2ccc(C)cc2)cc1OC
1 µM | 1 µM | Cc1ccc(S/C(=C/c2c[nH]c3ccc(Cl)cc23)C(=O)c2ccc(Br)cc2)cc1
50 µM | 50 µM | Cc1ccc(C(=O)/C(=C\c2ccc(N(C)C)cc2)S(=O)(=O)c2ccc(Cl)cc2)cc1
> 100 µM | > 100 µM | O=C(/C(=C\c1c(O)cc(O)cc1O)SCc1ccc(Cl)cc1)c1ccc(Cl)cc1
50 µM | 50 µM | COc1ccc(S/C(=C/c2ccc(C)s2)C(=O)c2ccc(Cl)cc2)cc1

GI50 (K562) | GI50 (DU-145) | Compound
10 µM | 25 µM | CCOc1ccc(/C=C(/Sc2ccc(C)cc2)C(=O)c2ccc(Cl)cc2)cc1OC
10 µM | 10 µM | COc1cc(OC)c(/C=C(/SCc2ccc(Cl)c(Cl)c2)C(=O)c2ccc(Cl)cc2)c(OC)c1
25 µM | 50 µM | O=C(/C(=C\c1ccc(O)cc1O)Sc1ccc(Br)cc1)c1ccc(Cl)cc1
1 µM | 25 µM | Cc1ccc(S/C(=C/c2ccc(F)c(C)c2)C(=O)c2ccc(Br)cc2)cc1
10 µM | 10 µM | Cc1ccc(S/C(=C/c2ccc[nH]2)C(=O)c2ccc(Cl)cc2)cc1
> 100 µM | > 100 µM | Cc1ccc(S/C(=C/c2ccc(F)cc2F)C(=O)c2ccc(Br)cc2)cc1
> 100 µM | > 100 µM | Cc1ccc(S/C(=C/c2cnc3ccccc3c2)C(=O)c2ccc(Cl)cc2)cc1
1 µM | 10 µM | Cc1ccc(CS/C(=C/c2ccc(Cl)cc2)C(=O)c2ccc(Cl)cc2)cc1
50 µM | 50 µM | Cc1ccc(CS/C(=C/c2ccc(O)c(O)c2O)C(=O)c2ccc(Cl)cc2)cc1
50 µM | 50 µM | Cc1ccc(CS/C(=C/c2ccc(C)s2)C(=O)c2ccc(Cl)cc2)cc1
25 µM | > 100 µM | COc1cc(OC)c(/C=C(/Sc2ccc(C)cc2)C(=O)c2ccc(Cl)cc2)c(OC)c1
1 µM | 1 µM | Cc1ccc(CS(=O)(=O)/C(=C/c2cc(C)ccc2C)C(=O)c2ccc(Cl)cc2)cc1
> 100 µM | > 100 µM | COc1cc(OC)c(/C=C(\C(=O)c2ccc(Cl)cc2)S(=O)(=O)c2ccc(Br)cc2)c(OC)c1
10 µM | 10 µM | COc1ccc(/C=C(/SCc2ccc(Cl)cc2)C(=O)c2ccc(C(=O)O)cc2)cc1
1 µM | 10 µM | COc1ccccc1/C=C(/SCc1ccccc1F)C(=O)c1ccc(Cl)cc1
10 µM | 10 µM | COc1ccc(/C=C(\C(=O)c2ccc(Br)cc2)S(=O)(=O)Cc2ccc(Cl)cc2)c(O)c1
